Source: PubChem BioAssay
The list is not random: actives were taken first. Their share in the collection is about 12%.
RAM inhibit: yeast RAM network inhibition | S. cerevisiae dse1pr::URA3 reporter, 5-FOA growth OD615, 2 d; analog-sensitive cbk1-as2 kinase mutant strain | inhibition, % at 50 µM | actives 1.8% (n = 190,000) | AID 868;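 active = inhibition above a set limit, 3 SD over mean compound inhibition, cut at about 8.4% in these data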;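 note: 0% = DMSO-only wells with no growth and 100% = 10 µM 1-NA-PP1 full growth; inhibition rescues growth on 5-FOA so higher OD means more RAM inhibition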
ABCB1 block: human ABCB1 inhibition, ABCG2 as counter-screen; P08183; CCRF-Adr cells, JC-1 efflux, flow cytometry; inhibition, % at 6.6 µM; actives 0.067% (n = 190,000); in the data active = inhibition above about 40%;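 note: 0% = vehicle and 100% = reference inhibitor; higher value means more JC-1 retained so stronger ABCB1 efflux block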
WT yeast gro inh: growth inhibition of WT yeast, mitochondrial fusion screen | mitochondrial fusion phenotypic screen, WT strain | inhibition, % at 10 µM | actives 2.1% (n = 190,000) | AID 1362; in the data active = inhibition above about 58%; tested in S. cerevisiae
ABCG2 inh: inhibitors of human ABCG2 transporter, ABCB1 counter-screen. Q9UNQ0. IgMXP3 cells, JC-1 efflux, flow cytometry. inhibition, % at 6.6 µM. actives 0.1% (n = 190,000). AID 1325;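 active = inhibition above 80%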;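 note: 0% = DMSO and 100% = nicardipine control wells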
Target sequence (Q9UNQ0 whole entry, looked up): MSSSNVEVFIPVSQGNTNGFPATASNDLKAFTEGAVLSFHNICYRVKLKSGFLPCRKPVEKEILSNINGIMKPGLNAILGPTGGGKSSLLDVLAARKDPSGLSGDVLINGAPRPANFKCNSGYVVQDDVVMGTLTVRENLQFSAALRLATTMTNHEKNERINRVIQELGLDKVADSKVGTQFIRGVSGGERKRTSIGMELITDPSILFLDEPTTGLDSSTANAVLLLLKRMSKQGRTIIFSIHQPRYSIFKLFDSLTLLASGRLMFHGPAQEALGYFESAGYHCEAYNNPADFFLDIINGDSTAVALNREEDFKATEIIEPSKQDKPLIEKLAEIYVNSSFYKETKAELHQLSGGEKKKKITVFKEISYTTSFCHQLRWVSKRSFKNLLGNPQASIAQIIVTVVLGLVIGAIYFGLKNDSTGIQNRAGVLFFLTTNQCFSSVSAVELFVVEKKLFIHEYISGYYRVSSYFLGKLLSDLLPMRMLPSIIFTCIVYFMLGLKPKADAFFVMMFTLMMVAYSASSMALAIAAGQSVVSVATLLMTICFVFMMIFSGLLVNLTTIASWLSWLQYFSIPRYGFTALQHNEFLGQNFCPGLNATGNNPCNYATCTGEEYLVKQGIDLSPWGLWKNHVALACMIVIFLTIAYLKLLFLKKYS
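Test system: ABCG2 IgMXP3 and barcoded ABCB1 CCRF-Adr cell mix; Schedule: cells with compound and JC-1, 10 min at 25 °C, rotating, no wash; Technique: flow cytometry of retained JC-1 fluorescence; Measure: % inhibition of efflux relative to nicardipine and DMSO; Controls: nicardipine high and DMSO low controls.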
Lmaj promast: reduces viability of Leishmania major promastigotes; resazurin fluorescence viability; actives 9% (n = 200,000); inhibition, % at 10 µM; in the data active = inhibition above about 50%;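 note: promastigotes grown with compound for 44 hours at 28 °C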
* = called active by the depositor.

Results for O=C(COC(=O)c1cccc(NS(=O)(=O)c2ccc(F)c(F)c2)c1)NC(=O)NC1CCCCC1 ?
RAM inhibit: 5; ABCB1 block: 1; WT yeast gro inh: 8; ABCG2 inh: 7; Lmaj promast: 82*

How did O=C(Cc1ccccc1)NCC(=O)OCC(=O)c1ccccc1Cl do in these assays?
RAM inhibit: 1; ABCB1 block: 0; WT yeast gro inh: 0; ABCG2 inh: 5; Lmaj promast: 93*

How did COc1n[nH]c(C(=O)Nc2cc(F)ccc2C)c1[N+](=O)[O-] do in these assays?
RAM inhibit: 1; WT yeast gro inh: 41; ABCG2 inh: 12; Lmaj promast: 17

What do the screens show for `COC(=O)c1ccccc1NC(=O)CN1CCN(C23CC4CC(CC(C4)C2)C3)CC1`?
RAM inhibit: -1; ABCB1 block: 1; WT yeast gro inh: 2; ABCG2 inh: 2; Lmaj promast: 86*

Results for O=C(COC(=O)CSc1ccc2ccccc2c1Br)NC1CC1 ?
RAM inhibit: -2; ABCB1 block: 2; WT yeast gro inh: -7; ABCG2 inh: 19; Lmaj promast: -5

How did O=C(CSc1ncn[nH]1)Nc1ccccc1Sc1ccccc1 do in these assays?
RAM inhibit: 1; ABCB1 block: 0; WT yeast gro inh: 5; ABCG2 inh: 2; Lmaj promast: 70*

How did O=C(Nc1nnc(-c2ccc(F)cc2)o1)c1cccc([N+](=O)[O-])c1 do in these assays?
RAM inhibit: 1; ABCB1 block: 0; WT yeast gro inh: 76*; ABCG2 inh: 5; Lmaj promast: 96*

Results for O=C(NN1CCOCC1)c1cc(S(=O)(=O)Nc2cccc(C(F)(F)F)c2)ccc1Cl ?
RAM inhibit: 0; ABCB1 block: 5; WT yeast gro inh: -10; ABCG2 inh: 6; Lmaj promast: -8

How did CCc1ccccc1NC(=O)NC1CCCCC1 do in these assays?
RAM inhibit: 1; ABCB1 block: 1; WT yeast gro inh: -2; ABCG2 inh: 18; Lmaj promast: 5

What do the screens show for `CNc1ncc(C(=O)c2ccc(Cl)c(Cl)c2)s1`?
RAM inhibit: 3; ABCB1 block: 0; WT yeast gro inh: 19; ABCG2 inh: 4; Lmaj promast: 3

Results for CN(C)CC#CCOC(c1ccccc1)c1ccccc1 ?
RAM inhibit: 0; ABCB1 block: 0; WT yeast gro inh: 15; ABCG2 inh: 0; Lmaj promast: 99*

What do the screens show for `COC(=O)c1cc(CN2CCN(c3ccccc3C)CC2)ccc1O`?
RAM inhibit: 3; ABCB1 block: 0; WT yeast gro inh: 26; ABCG2 inh: 1; Lmaj promast: 4

What do the screens show for `O=C(CSc1ncnc2nc[nH]c12)c1ccc(Cl)cc1`?
WT yeast gro inh: 9

How did O=C(CCCCN1CCCCC1)c1ccc2c(c1)Cc1ccccc1-2 do in these assays?
RAM inhibit: 1; ABCB1 block: 0; WT yeast gro inh: 33; ABCG2 inh: -1; Lmaj promast: 100*

How did COc1ccc(-n2c(SCC3OCCO3)nc3c(sc(=S)n3-c3ccccc3)c2=O)cc1OC do in these assays?
RAM inhibit: 8.6*; ABCB1 block: 5; WT yeast gro inh: 4; ABCG2 inh: 4; Lmaj promast: 0

How did COc1ccc(C2c3[nH]c4ccccc4c3CCN2Cc2cccn2-c2ncccn2)cc1C (stereo not drawn) do in these assays?
RAM inhibit: 1; ABCB1 block: -1; WT yeast gro inh: 52; ABCG2 inh: -2; Lmaj promast: 71*

How did Cc1ccc(C)c(N2CCN(C(=O)c3ccccc3Br)CC2)c1 do in these assays?
RAM inhibit: -1; ABCB1 block: 0; WT yeast gro inh: 58*; ABCG2 inh: 1; Lmaj promast: 28

Results for CCN(CC)C(=O)CSC1=C(C#N)C(c2cccs2)C=C(C)N1 (stereo not drawn) ?
RAM inhibit: 4; ABCB1 block: 2; WT yeast gro inh: 2; ABCG2 inh: 4; Lmaj promast: 8

What do the screens show for `O=C(c1ccco1)N1CCN(c2ncnc3scc(-c4ccc(F)cc4)c23)CC1`?
RAM inhibit: 0; ABCB1 block: 1; WT yeast gro inh: -3; ABCG2 inh: 4; Lmaj promast: 78*

How did Cc1ccc(Cn2ncc3c(N4CCN(C5CCCC5)CC4)ncnc32)cc1 do in these assays?
RAM inhibit: 1; ABCB1 block: 2; WT yeast gro inh: 20; ABCG2 inh: 6; Lmaj promast: 55*

What do the screens show for `O=C(c1cc(N2C(=O)C3C4CCC(C4)C3C2=O)ccc1Cl)N1CCN(c2ccccc2)CC1` (stereo not drawn)?
RAM inhibit: 1; WT yeast gro inh: -8; ABCG2 inh: 4; Lmaj promast: 72*

What do the screens show for `CNC(=S)NCCN1CCOCC1`?
RAM inhibit: 1; ABCB1 block: 0; WT yeast gro inh: -15; ABCG2 inh: -1; Lmaj promast: 51*

What do the screens show for `CCCS(=O)(=O)N1CCC(C(=O)NCCC(C)C)CC1`?
RAM inhibit: 0; ABCB1 block: 0; WT yeast gro inh: -11; ABCG2 inh: 1; Lmaj promast: -2

What do the screens show for `CNc1oc(Cc2cccc3ccccc23)nc1C#N`?
RAM inhibit: 1; ABCB1 block: 1; WT yeast gro inh: 0; ABCG2 inh: 4; Lmaj promast: 2

Results for CN=C(Nc1cccc(Cl)c1)SC1CC(=O)N(c2ccc(OC)cc2)C1=O (stereo not drawn) ?
RAM inhibit: 4; ABCB1 block: 0; WT yeast gro inh: 29; ABCG2 inh: 2; Lmaj promast: 44

How did COC(=O)C1=C(C)N(Cc2cccnc2)C(=O)/C1=C\c1sccc1C do in these assays?
RAM inhibit: -1; ABCB1 block: 2; WT yeast gro inh: 45; ABCG2 inh: 7; Lmaj promast: 18

What do the screens show for `COc1ccc(CNC(=O)CCSCc2ccccc2C)cc1`?
RAM inhibit: 0; ABCB1 block: 0; WT yeast gro inh: 12; ABCG2 inh: 2; Lmaj promast: -10

Results for O=C1C2CC=CCC2C(=O)N1Cc1ccccc1Cl (stereo not drawn) ?
RAM inhibit: 2; ABCB1 block: 1; WT yeast gro inh: -17; ABCG2 inh: 3; Lmaj promast: -6

What do the screens show for `CCCn1c(=O)c(C(=O)NNS(=O)(=O)c2ccc(C)cc2)c(O)c2ccccc21`?
RAM inhibit: 3; ABCB1 block: 0; WT yeast gro inh: 51; ABCG2 inh: 0; Lmaj promast: -5

What do the screens show for `CS(=O)(=O)N(Cc1ccccc1)c1ccccc1C(=O)N1CCN(c2ccccc2)CC1`?
RAM inhibit: 2; ABCB1 block: 1; ABCG2 inh: 0; Lmaj promast: 48

Results for CCOCCCNCc1ccc(OC)c(OC)c1 ?
RAM inhibit: 3; ABCB1 block: -1; WT yeast gro inh: 6; ABCG2 inh: 2; Lmaj promast: 80*

How did COc1ccc(-c2c(C)nn3c(N4CCN(Cc5ccccc5)CC4)cc(C)nc23)cc1OC do in these assays?
RAM inhibit: 1; ABCB1 block: 1; WT yeast gro inh: 15; ABCG2 inh: 1; Lmaj promast: 28
